The nature of series [1]: melting temperature; fluorescence melt of hairpins on a sequencing array, two-state fit, raised by 9.35 °C to match UV melts. To be noted: sodium 0.088 M. The method in brief:
(§1)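 Hairpins were imaged by Cy3 fluorescence on a sequenced MiSeq flow cell with annealed Cy3 and quencher oligos, in 50 mM Na-HEPES pH 8.0, 25 mM NaCl, in 2.5 °C steps up to 60 °C. Bootstrapped two-state fits of normalised signals gave melting temperature and folding enthalpy. Four replicates were combined by inverse variance, and fitted temperatures were raised by 9.35 °C to match UV melts.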

The nature of series [2]: folding enthalpy; higher = less favourable; fluorescence melt of hairpins on a sequencing array, two-state fit. To be noted: sodium 0.088 M. The method in brief: as §1

Take GATCACGACGTGATC ((((((...)))))): the Tm in series [1] was determined as 64.6 °C. In series [2], the folding enthalpy is -30.6 kcal/mol.

With GCTTGGCGAAAGCAAGGC ((.(.((....)).).)), the Tm in series [1] came to 45.6 °C. In addition, in series [2], the folding enthalpy was -14.9 kcal/mol.

Take GGCAAACGAAAGTTGCC (((.(((....)))))): the Tm in series [1] came to 59.6 °C. In addition, in series [2], the folding enthalpy is -33.3 kcal/mol.

With GTAGGGCGAAAGCCTTAC (((.(((....))).))), the Tm in series [1] came to 50.4 °C. Moreover, in series [2], the folding enthalpy was -20.2 kcal/mol.

Consider GTGGGCGAAAGCCCCAC ((((((....))).))), for which the Tm in series [1] came to 60.2 °C. In addition, in series [2], the folding enthalpy is -11.3 kcal/mol.

As to GATCCATTGTTGGATC ((((((....)))))), the Tm in series [1] was determined as 52.2 °C. In addition, in series [2], the folding enthalpy is -44.2 kcal/mol.

As for GGCCGGGGAAACTCGGCC (((((.(....).))))), the Tm in series [1] was 68.4 °C. The folding enthalpy in series [2] was -40 kcal/mol.

As for CGAGCGGAAACGCGTCG ((((((....))).))), the Tm in series [1] amounted to 53.6 °C. Further, the folding enthalpy in series [2] was -13.2 kcal/mol.

For GTTTACGGAAACGTAGAC ((.((((....)))).)), in series [1], the Tm worked out at 40.3 °C. For the same sequence, the folding enthalpy in series [2] was -24.7 kcal/mol.

Turning to GGTCGCGAAAGCGTCACC ((((((....)))..))), the Tm in series [1] worked out at 40.1 °C. The folding enthalpy in series [2] was -13.3 kcal/mol.

As for GCGTCGGGAAACCGGTGC ((..(((....)))..)), the Tm in series [1] is 48.7 °C. The folding enthalpy in series [2] is -21.2 kcal/mol.

Consider GATCAGCGAGCTGATC ((((((....)))))), for which, in series [1], the Tm is 61.4 °C. Moreover, in series [2], the folding enthalpy was -44.7 kcal/mol.

Regarding GCGGAGACCCGC ((((....)))), the Tm in series [1] is 52.8 °C. Besides, in series [2], the folding enthalpy is -20.5 kcal/mol.

GTGTCCGAAAGGACGCAC ((((((....)))..))): the Tm in series [1] was found to be 57.8 °C. Moreover, the folding enthalpy in series [2] was -10.4 kcal/mol.

GATCGACATTCGATC ((((((...)))))): the Tm in series [1] worked out at 49.9 °C. The folding enthalpy in series [2] is -36.1 kcal/mol.

GATAGCCGAAAGGCAATC (((.(((....))).))): the Tm in series [1] worked out at 46 °C. Further, the folding enthalpy in series [2] is -19.1 kcal/mol.

As for CGCGGAATTATCCGCG ((((((....)))))), in series [1], the Tm worked out at 67.2 °C. For the same sequence, the folding enthalpy in series [2] was -41.5 kcal/mol.

On to CGCGGACGGCTCCGCG ((((((....)))))), for which the Tm in series [1] was 68.5 °C. Also, the folding enthalpy in series [2] was -23.5 kcal/mol.

As for GATCCTACGAAGGATC ((((((....)))))), in series [1], the Tm was determined as 50.3 °C. Moreover, in series [2], the folding enthalpy was -35.9 kcal/mol.

Turning to GCAGCGCGAAAGCTCAGC ((.(.((....)).).)), the Tm in series [1] came out at 39.9 °C. For the same sequence, in series [2], the folding enthalpy is -10.6 kcal/mol.

On to GGCCTGGCGAAAGCCGCC (((..(((....)))))), for which, in series [1], the Tm turned out to be 48.7 °C. For the same sequence, the folding enthalpy in series [2] was -15.5 kcal/mol.

On to CGACCCGGAAACGGTTCG (((.(((....))).))), for which, in series [1], the Tm was found to be 48.6 °C. The folding enthalpy in series [2] is -39.8 kcal/mol.

Take GCTGCTGGAAACAGTGGC ((..(((....)))..)): the Tm in series [1] worked out at 47.6 °C. Besides, the folding enthalpy in series [2] was -40.2 kcal/mol.

On to GACTTGGGAAACTAGGTC (((.(.(....).).))), for which, in series [1], the Tm came to 25.4 °C. Moreover, in series [2], the folding enthalpy was -9.69 kcal/mol.

As for GTGCCCGAAAGGGCCAC ((((((....))).))), in series [1], the Tm came out at 57.2 °C. Besides, the folding enthalpy in series [2] was -7.47 kcal/mol.

Regarding GCCGGCGAAAGCCTGGGC ((((((....)))..))), in series [1], the Tm stood at 60 °C. Moreover, the folding enthalpy in series [2] is -24.5 kcal/mol.

For the sequence GTCCCTGCGAAAGCAGAC (((..(((....)))))), the Tm in series [1] was 32.2 °C. In addition, the folding enthalpy in series [2] was -7.38 kcal/mol.

For GTGCTGGGAAACTAGCGC (.(((.(....).))).), in series [1], the Tm was 45.5 °C. Besides, in series [2], the folding enthalpy is -29.7 kcal/mol.

For GAACTAGGAAACTAGCTC ((.((((....)))).)), the Tm in series [1] was determined as 29 °C. The folding enthalpy in series [2] is -21.3 kcal/mol.

As for ATTCTGAAAAGAAT (((((....))))), the Tm in series [1] turned out to be 32.2 °C. Besides, the folding enthalpy in series [2] is -12.6 kcal/mol.

For the sequence CGTCGACGGAAACGTACG (((..(((....)))))), the Tm in series [1] came to 38.1 °C. In addition, the folding enthalpy in series [2] is -20.2 kcal/mol.

Regarding GAAAACGGAAACGCTTTC ((((.((....)).)))), the Tm in series [1] turned out to be 34.8 °C. The folding enthalpy in series [2] is -32.4 kcal/mol.

Consider GCAATCCCGAAAGGGTGC (((..(((....)))))), for which the Tm in series [1] turned out to be 46.6 °C. For the same sequence, the folding enthalpy in series [2] is -19.1 kcal/mol.

GCGAAGGTCGC ((((...)))): the Tm in series [1] turned out to be 49.9 °C. The folding enthalpy in series [2] was -15.3 kcal/mol.

Turning to GGTGGAGGAAACTCCACC (((((((....))))))), the Tm in series [1] came out at 67.5 °C. For the same sequence, the folding enthalpy in series [2] was -38.6 kcal/mol.

GAACACGGAAACGTGTTC (((((((....))))))): in series [1], the Tm worked out at 67.5 °C. Also, the folding enthalpy in series [2] is -38.1 kcal/mol.

Turning to GCTGTCGGAAACGGCAGC ((((.((....)).)))), in series [1], the Tm came to 63 °C. The folding enthalpy in series [2] is -47.7 kcal/mol.
